# Measured values taken from ChEMBL document CHEMBL1126641, “Synthesis and opioid activity of dynorphin A-(1-13)NH2 analogues containing cis- and trans-4-aminocyclohexanecarboxylic acid” (J Med Chem, 1993).
# Values joined by “and” are separate entries in the source; they are usually repeats but may differ in a detail not shown here. Identical values can stand only once. Residues, ends and D or L forms follow the SMILES beside them.
# Experiments:
# [1] = biological target: Kappa-type opioid receptor (Cavia porcellus, UniProt P41144); assay: Compound was tested for binding affinity towards kappa opioid receptor in guinea pig cerebellar membrane using [3H]bremazocine; format: cell membranes, Cerebellum
# Chain of Kappa-type opioid receptor (P41144 whole entry): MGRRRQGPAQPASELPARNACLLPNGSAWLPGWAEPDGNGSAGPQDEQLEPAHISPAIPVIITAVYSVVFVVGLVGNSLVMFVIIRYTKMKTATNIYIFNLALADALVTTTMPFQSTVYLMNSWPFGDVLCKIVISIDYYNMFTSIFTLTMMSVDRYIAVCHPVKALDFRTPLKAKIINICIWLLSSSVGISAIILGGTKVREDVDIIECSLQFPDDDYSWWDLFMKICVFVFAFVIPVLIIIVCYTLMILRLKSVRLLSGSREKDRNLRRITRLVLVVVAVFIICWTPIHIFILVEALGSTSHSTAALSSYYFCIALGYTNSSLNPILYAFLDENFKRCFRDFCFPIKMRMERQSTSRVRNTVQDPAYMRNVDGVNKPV
# Outline: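 Competitive inhibition of [3H]bremazocine binding to guinea pig cerebellar membranes. The incubation mixtures contained 100 nM DAMGO. Affinity is reported as Ki.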
# [2] = biological target: Mu-type opioid receptor (Rattus norvegicus, UniProt P33535); assay: Compound was tested for binding affinity towards mu-opioid receptor in rat forebrain membrane using [3H]DAMGO; format: cell membranes
# Chain of Mu-type opioid receptor (P33535 whole entry): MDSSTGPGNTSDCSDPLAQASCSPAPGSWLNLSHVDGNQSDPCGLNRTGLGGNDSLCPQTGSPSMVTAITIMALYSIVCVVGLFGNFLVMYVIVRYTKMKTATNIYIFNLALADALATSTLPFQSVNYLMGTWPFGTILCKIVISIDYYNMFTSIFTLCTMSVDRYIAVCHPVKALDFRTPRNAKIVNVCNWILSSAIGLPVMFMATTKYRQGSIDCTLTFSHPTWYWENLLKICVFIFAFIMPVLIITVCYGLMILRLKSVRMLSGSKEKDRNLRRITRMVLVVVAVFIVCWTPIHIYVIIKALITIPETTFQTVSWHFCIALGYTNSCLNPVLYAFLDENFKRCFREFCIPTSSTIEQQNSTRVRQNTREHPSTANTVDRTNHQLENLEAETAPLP
# [3] = biological target: T1, Opioid receptors; mu/kappa/delta (Homo sapiens, UniProt P41145+P41143+P35372); assay: Opioid receptor activity in guinea pig ileum assay; format: tissue-based, Cavia porcellus; details: target entry is the homologue from another species
# T1 sequence (P35372 whole entry, looked up): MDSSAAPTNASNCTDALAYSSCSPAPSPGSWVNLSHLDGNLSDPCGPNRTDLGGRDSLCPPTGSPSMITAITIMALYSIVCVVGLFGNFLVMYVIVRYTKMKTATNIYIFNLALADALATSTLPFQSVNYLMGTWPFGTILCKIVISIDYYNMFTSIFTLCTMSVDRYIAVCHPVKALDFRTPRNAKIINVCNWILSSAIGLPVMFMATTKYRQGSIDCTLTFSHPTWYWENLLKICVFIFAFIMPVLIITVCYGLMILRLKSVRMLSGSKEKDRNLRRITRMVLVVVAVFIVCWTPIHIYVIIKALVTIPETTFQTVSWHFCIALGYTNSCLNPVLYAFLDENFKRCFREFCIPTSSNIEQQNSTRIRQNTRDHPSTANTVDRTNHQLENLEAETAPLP
# T1 sequence (P41143 whole entry, looked up): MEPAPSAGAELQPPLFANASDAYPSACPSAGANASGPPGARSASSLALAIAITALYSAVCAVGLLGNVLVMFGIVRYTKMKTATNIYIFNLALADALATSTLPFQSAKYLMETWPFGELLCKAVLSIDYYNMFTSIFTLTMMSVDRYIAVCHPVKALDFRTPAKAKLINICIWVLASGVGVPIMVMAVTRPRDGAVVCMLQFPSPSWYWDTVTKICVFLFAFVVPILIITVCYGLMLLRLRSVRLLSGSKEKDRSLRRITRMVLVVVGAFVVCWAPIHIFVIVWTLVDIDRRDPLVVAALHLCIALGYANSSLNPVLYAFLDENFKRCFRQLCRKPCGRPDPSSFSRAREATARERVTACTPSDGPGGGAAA
# T1 sequence (P41145 whole entry, looked up): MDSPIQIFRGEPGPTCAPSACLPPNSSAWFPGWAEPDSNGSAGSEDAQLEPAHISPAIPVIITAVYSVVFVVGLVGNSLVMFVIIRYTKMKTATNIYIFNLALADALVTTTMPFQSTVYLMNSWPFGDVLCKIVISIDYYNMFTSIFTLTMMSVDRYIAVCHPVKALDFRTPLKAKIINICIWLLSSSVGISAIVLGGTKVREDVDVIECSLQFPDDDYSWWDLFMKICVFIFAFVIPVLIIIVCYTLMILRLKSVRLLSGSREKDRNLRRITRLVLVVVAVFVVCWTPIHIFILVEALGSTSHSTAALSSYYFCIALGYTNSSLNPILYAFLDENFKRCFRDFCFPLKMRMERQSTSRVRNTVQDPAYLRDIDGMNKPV
# [4] = biological target: Delta-type opioid receptor (Rattus norvegicus, UniProt P33533); assay: Compound was tested for binding affinity towards delta-opioid receptor in rat forebrain membrane using [3H]DPDPE; format: cell membranes
# Chain of Delta-type opioid receptor (P33533 whole entry): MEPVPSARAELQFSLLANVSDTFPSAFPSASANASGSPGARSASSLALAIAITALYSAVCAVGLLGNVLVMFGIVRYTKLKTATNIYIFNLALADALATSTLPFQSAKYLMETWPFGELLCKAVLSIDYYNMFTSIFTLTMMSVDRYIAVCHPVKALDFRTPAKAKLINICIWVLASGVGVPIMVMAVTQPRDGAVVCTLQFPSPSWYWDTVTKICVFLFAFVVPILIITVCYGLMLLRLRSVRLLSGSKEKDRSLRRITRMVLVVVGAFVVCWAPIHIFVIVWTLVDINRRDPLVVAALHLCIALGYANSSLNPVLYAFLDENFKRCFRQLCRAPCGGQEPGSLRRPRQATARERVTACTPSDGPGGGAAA
# [5] = biological target: T1, Opioid receptors; mu/kappa/delta; assay: ratio is kappa/mu/delta opioid receptors; format: protein assay
# Outline: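 The Ki ratio κ/μ/δ is taken from three binding assays. κ: [3H]bremazocine on guinea pig cerebellar membranes, with 100 nM DAMGO present. μ: [3H]DAMGO on rat forebrain membranes. δ: [3H]DPDPE on rat forebrain membranes.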
smiles,measurement,setting,value
CC[C@H](C)[C@H](NC(=O)[C@H](CCCN=C(N)N)NC(=O)[C@H](CCCN=C(N)N)NC(=O)[C@H](CC(C)C)NC(=O)[C@H](Cc1ccccc1)NC(=O)CNC(=O)C(C)(C)NC(=O)[C@@H](N)Cc1ccc(O)cc1)C(=O)N[C@@H](CCCN=C(N)N)C(=O)N1CCC[C@H]1C(=O)N[C@@H](CCCCN)C(=O)N[C@@H](CC(C)C)C(=O)N[C@@H](CCCCN)C(N)=O (HELM PEPTIDE1{Y.[Aib].G.F.L.R.R.I.R.P.K.L.K.[am]}$$$$V2.0),Ki,[1],50 nM
same,Ki,[2],10 nM
CC[C@H](C)[C@H](NC(=O)[C@H](CCCN=C(N)N)NC(=O)[C@H](CCCN=C(N)N)NC(=O)[C@H](CC(C)C)NC(=O)[C@H](Cc1ccccc1)NC(=O)CNC(=O)CNC(=O)[C@@H](N)Cc1ccc(O)cc1)C(=O)N[C@@H](CCCN=C(N)N)C(=O)N1CCC[C@H]1C(=O)N[C@@H](CCCCN)C(=O)N[C@@H](CC(C)C)C(=O)N[C@@H](CCCCN)C(N)=O,Ki,[1],0.146 nM
same,Ki,[2],0.194 nM
same,IC50,[3],0.24 nM
same,Ki,[4],3.88 nM
CC[C@H](C)[C@H](NC(=O)[C@H](CCCN=C(N)N)NC(=O)[C@H](CCCN=C(N)N)NC(=O)[C@H](CC(C)C)NC(=O)[C@H](Cc1ccccc1)NC(=O)C1CCC(NC(=O)[C@@H](N)Cc2ccc(O)cc2)CC1)C(=O)N[C@@H](CCCN=C(N)N)C(=O)N1CCC[C@H]1C(=O)N[C@@H](CCCCN)C(=O)N[C@@H](CC(C)C)C(=O)N[C@@H](CCCCN)C(N)=O (stereo partly specified) (HELM PEPTIDE1{Y.[O=C(C1CCC(N[*:1])CC1)[*:2]].F.L.R.R.I.R.P.K.L.K.[am]}$$$$V2.0),Ki,[1],13.4 nM and 9.1 nM
same,Ki,[2],275 nM and 117 nM
same,Ratio,[5],4.62 and 3.66
same,IC50,[3],4090 nM
same,Ki,[4],1370 nM and 1910 nM
